Source: PubChem BioAssay (The Scripps Research Institute Molecular Screening Center)
In the library only some 1.6% were active in any assay of this set; here they are far more common.
proCasp7 act: counter-screen for procaspase-3 activators: activators of human procaspase-7 | recombinant procaspase-7, Ac-DEVD-pNA absorbance 405 nm; D23A/D198A/D206A triple mutant, cannot self-cleave; scale: DMSO 0, 5 µM enzyme 100 | 330,000 compounds, 0.093% hits | P55210 | activation, % at 8.5 µM;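 active = percent activation above the screen-wide mean plus 3 SD, cut at about 25% in these data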
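Assay system – Uncleavable procaspase-7 mutant enzyme · Quantity – 2 µM procaspase-7 mutant as dispensed · Times – 1 h preincubation, 2 h reaction · Dosing – single nominal 8.5 µM compound dose, 0.8% DMSO final · Buffer or medium – Zinc-free 50 mM HEPES buffer, pH 7.4, with NaCl and Triton X-100 · Detection – Epi-absorbance of released pNA at 405 nm, two timepoints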
proCasp3 act: procaspase-3 (human) activation | recombinant procaspase-3 D3A, Ac-DEVD-pNA absorbance 405 nm | activation, % at 8.5 µM | 330,000 compounds, 0.11% hits | AID 463141 | P42574;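 active = activation above the mean of all tested compounds plus 3 SD, cut at about 21% in these data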
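Assay system: Procaspase-3 D3A mutant, all three cleavage aspartates alanine. Buffer or medium: Zinc-free HEPES saline buffer with Triton X-100. Times: 1 h compound preincubation, 2 h substrate hydrolysis at 25 °C. Measured by: 405 nm absorbance of p-nitroaniline, reads at 0 and 120 min. Read-out basis: percent activation relative to control range. Replicates: singlicate.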
PLCg1 inh: inhibitors of human phospholipase C gamma1; P19174; purified PLC-gamma1, fluorogenic substrate, fluorescence; inhibition, % at 12.2 µM; 370,000 compounds, 0.84% hits; AID 720700
PLCb3 inh: PLC-beta3 (human) inhibition, primary screen. Purified PLC-beta3, fluorogenic substrate, fluorescence. inhibition, % at 12.2 µM. 370,000 compounds, 0.18% hits. AID 720704; in the data active = inhibition above about 11%
sPLA2-III inh: Inhibits HGIII-sPLA2 liposome hydrolysis, primary screen | QFRET BODIPY PC-A2 liposome hydrolysis, fluorescence | inhibition, % at 12.2 µM | Q9NZ20 | 370,000 compounds, 0.56% hits;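 active = inhibition above mean plus 3 SD of compounds lying within the high and low control bounds, cut at about 19% in these data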
Target sequence (Q9NZ20 whole entry, looked up): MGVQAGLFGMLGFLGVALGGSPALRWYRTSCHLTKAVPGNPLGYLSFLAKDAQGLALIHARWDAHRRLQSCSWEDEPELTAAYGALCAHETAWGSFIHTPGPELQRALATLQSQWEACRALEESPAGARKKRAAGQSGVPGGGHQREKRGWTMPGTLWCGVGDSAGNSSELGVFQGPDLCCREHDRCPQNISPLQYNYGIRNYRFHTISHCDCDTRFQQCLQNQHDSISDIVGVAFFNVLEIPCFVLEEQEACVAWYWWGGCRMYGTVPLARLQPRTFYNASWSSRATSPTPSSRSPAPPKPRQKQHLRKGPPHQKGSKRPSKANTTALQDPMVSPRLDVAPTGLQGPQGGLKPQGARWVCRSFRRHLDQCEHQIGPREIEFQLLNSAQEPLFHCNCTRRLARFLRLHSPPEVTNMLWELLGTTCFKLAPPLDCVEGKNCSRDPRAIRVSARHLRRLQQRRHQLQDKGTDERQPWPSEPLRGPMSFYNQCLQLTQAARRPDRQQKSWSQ
PLCg1 ctr: counter-screen for PLC-beta3 inhibitors: inhibitors of human PLC-gamma1. shares compounds with PLCg1 inh. purified PLC-gamma1, fluorogenic substrate, fluorescence. inhibition, % at 12.3 µM. 3,300 compounds, 3.1% hits
PLCb3 confirm: confirmation of human PLC-beta3 inhibitors | shares compounds with PLCg1 inh | purified PLC-beta3, fluorogenic substrate fluorescence | inhibition, % at 12.3 µM | 3,300 compounds, 1% hits; in the data active = inhibition above about 11%
Large screens that a line does not name were inactive (follow-up assays come after a bar, where shown). Cut-off read from the data, not from the text of the source, unless noted: active = inhibition above about 9.5%; inactive = the rest.

CCCS(=O)(=O)NC(=O)C1(C)CCN(C(=O)c2cc(C)on2)C1 (stereo unspecified)	PLCg1 inh 9.5 (no result: proCasp7 act, proCasp3 act) | PLCg1 ctr inactive | PLCb3 confirm inactive
CCOc1ccccc1OCCCC(=O)Nc1nc2ccccc2[nH]1	PLCb3 inh 13 | PLCg1 ctr inactive | PLCb3 confirm inactive
CCCCCC(=O)NC(=S)Nc1ccc(Cl)cn1	PLCg1 inh 10 | PLCg1 ctr inactive | PLCb3 confirm inactive
O=C(CS(=O)c1ccc(F)cc1)Nc1ccccc1Cl (stereo unspecified)	PLCg1 inh 10.0 | PLCg1 ctr inactive | PLCb3 confirm inactive
Cc1ccc(NC=C(S(=O)(=O)c2ccccc2)S(=O)(=O)c2ccccc2)c(C)c1	PLCg1 inh 13 | PLCg1 ctr inactive | PLCb3 confirm inactive
COc1ccc(OCc2nnc(SCC(=O)N3c4ccccc4Sc4ccc(Cl)cc43)o2)cc1	PLCg1 inh 9.6 | PLCg1 ctr inactive | PLCb3 confirm inactive
CCCc1nc2nc(C)c(NS(=O)(=O)c3ccc(C(C)(C)C)cc3)c(=O)n2[nH]1	none
COc1ccc(C2SCC(=O)N2c2ccc(OC)cc2)cc1 (stereo unspecified)	none
COc1ccc(C)cc1NC(=O)C1CCCN(S(=O)(=O)c2ccc3c(c2)CCCN3C(C)=O)C1 (stereo unspecified)	none
Cc1cc(C)n(CCNc2nc3nonc3nc2N2CCCCC2)n1	none
CC(=O)N1CCC(C(=O)Nc2ccc(S(=O)(=O)N3CCC(C)CC3)cc2)CC1	PLCg1 inh 9.6 | PLCg1 ctr inactive | PLCb3 confirm inactive
COc1cccc(S(=O)(=O)N(C)C[C@H]2OCc3cnnn3CCCC(=O)N([C@@H](C)CO)C[C@@H]2C)c1	PLCb3 inh 11 (no result: proCasp7 act, proCasp3 act) | PLCg1 ctr inactive | PLCb3 confirm inactive
c1ccc(-n2nnnc2OCCOc2nnnn2-c2ccccc2)cc1	PLCg1 inh 14 | PLCg1 ctr inactive | PLCb3 confirm inactive
Cc1ccccc1OCC(=O)Nc1ccc(N2CCN(C(=O)c3ccco3)CC2)cc1	none
CCn1cc(Br)c(C(=O)NCc2ccco2)n1	PLCg1 inh 10.2 | PLCg1 ctr inactive | PLCb3 confirm inactive
Cc1cccc(C)c1Nc1n[nH]c(=S)s1	none (no result: proCasp7 act, proCasp3 act)
CC1CC(=O)N(CC(=O)Nc2ccc(F)cc2)c2ccccc2S1(=O)=O (stereo unspecified)	none
COc1ccccc1C1CCN(C(=O)c2cnn(-c3ccccc3)c2C)CC1	none
Cc1ccc(NC(=S)N(N)CCO)cc1	PLCg1 inh 11.7 | PLCg1 ctr inactive | PLCb3 confirm inactive
CCCOC(=O)c1ccc(OCC(O)CN2CCN(C(=O)c3ccccc3)CC2)cc1 (stereo unspecified)	none
CCSc1nc2ccccc2n1CC(=O)OC	PLCg1 inh 12.6 | PLCg1 ctr inactive | PLCb3 confirm inactive
Cc1ccc(CNC(=O)CN(c2cccc([N+](=O)[O-])c2)S(C)(=O)=O)cc1	PLCg1 inh 11 | PLCg1 ctr inactive | PLCb3 confirm inactive
Cc1cc(Nc2cccc(Cl)c2Cl)n2ncnc2n1	PLCg1 inh 13.2 (no result: proCasp7 act, proCasp3 act) | PLCg1 ctr inactive | PLCb3 confirm inactive
O=C1c2ccccc2C(c2nnnn2-c2ccc3c(c2)OCCO3)N1CCOc1ccccc1 (stereo unspecified)	none (no result: proCasp7 act, proCasp3 act)
COc1ccccc1N1CCN(C(c2ccc(Cl)cc2)c2nnnn2C(C)(C)C)CC1 (stereo unspecified)	PLCg1 inh 12.8 | PLCg1 ctr inactive | PLCb3 confirm inactive
CC(C)CCNC(=O)Cn1c(=O)oc2cc(S(=O)(=O)N3CCc4ccccc43)ccc21	PLCb3 inh 12 | PLCg1 ctr inactive | PLCb3 confirm inactive
CCOc1ccc(C(=O)NC(=S)Nc2ccccc2N2CCOCC2)cc1Br	PLCg1 inh 9.9 | PLCg1 ctr inactive | PLCb3 confirm inactive
COc1ccccc1N=C1NC(=O)/C(=C/c2ccc(N(C)C)cc2)S1	none
COc1ccc(C(=O)OCC(=O)Nc2c(C)n(C)n(-c3ccccc3)c2=O)cc1	PLCg1 inh 12 | PLCg1 ctr inactive | PLCb3 confirm inactive
Cc1ccccc1S(=O)(=O)NCc1cccnc1	none
Cc1ccnc(NS(=O)(=O)c2cccc3nsnc23)c1	PLCg1 inh 9.9 | PLCg1 ctr inactive | PLCb3 confirm inactive
